Data set [1] has as its system Mus musculus. The experiment in a line: Anticonvulsant activity in mouse assessed as protection against maximal electroshock-induced seizures at 30 mg/kg, ip after 0.5 hrs. Also on record: dose 30 mg/kg. Format: functional, organism-based. In a few lines: (§1)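 Swiss albino mice (20-24 g) received an ip suspension in 30% aqueous PEG 400 and were tested 0.5 h and 4 h after dosing. Shock was delivered through corneal electrodes from a constant current unit, with 0.9% saline dropped into the eyes first. Protection meant abolition of the hind limb tonic extension. Scored as number protected/number tested, one mouse per dose and time.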
On the technique in general: In the maximal electroshock model the usual endpoint is tonic extension of the hind limbs.

Data set [2] deals with Mus musculus. The data set can be described thus: Anticonvulsant activity in mouse assessed as protection against subcutaneous pentylenetetrazole-induced seizures at 30 mg/kg, ip after 4 hrs. Format: functional, organism-based. On the set-up: dose 30 mg/kg. In a few lines: (§2)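 Swiss albino mice (20-24 g) were dosed ip with a suspension in 30% aqueous PEG 400 and challenged 0.5 h or 4 h later. Protection meant no threshold seizure (clonic spasms lasting at least 5 s). Scored as number protected/number tested, one mouse per dose and time.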

Data set [3] deals with Mus musculus. The experiment in a line: Neurotoxicity in mouse assessed as motor impairment at 30 mg/kg, ip after 4 hrs by rotarod test. Also on record: dose 30 mg/kg, route intraperitoneal. The class given is toxicity, organism-based. The conditions noted are these: in vivo. In a few lines:
(§3)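 Swiss albino mice (20-24 g) were dosed ip with a suspension in 30% aqueous PEG 400 and tested 0.5 h or 4 h later. They were placed on a knurled wooden rod 1 inch in diameter, rotating at 6 rpm. Toxicity meant failure to stay on the rod for at least 1 min in each of three trials. Scored as number toxic/number tested (4 mice at 0.5 h, 2 at 4 h).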
A general note: The rotarod test checks motor coordination on a turning rod.

Data set [4] has as its system Mus musculus. The data set can be described thus: Anticonvulsant activity in mouse assessed as protection against subcutaneous pentylenetetrazole-induced seizures at 300 mg/kg, ip after 0.5 hrs. The class given is functional, organism-based. On the set-up: dose 300 mg/kg. A digest of the protocol: as §2
Data set [5] relates to Mus musculus. The experiment in a line: Anticonvulsant activity in mouse assessed as protection against subcutaneous pentylenetetrazole-induced seizures at 100 mg/kg, ip after 4 hrs. On the set-up: dose 100 mg/kg. The class given is functional, organism-based. In a few lines:
as §2

In data set [6] the test system is Mus musculus. The experiment in a line: Anticonvulsant activity in mouse assessed as protection against subcutaneous pentylenetetrazole-induced seizures at 30 mg/kg, ip after 0.5 hrs. The class given is functional, organism-based. On the set-up: dose 30 mg/kg. A digest of the protocol: as §2
For data set [7], the system named is Mus musculus. The experiment in a line: Neurotoxicity in mouse assessed as motor impairment at 100 mg/kg, ip after 4 hrs by rotarod test. The class given is toxicity, organism-based. On the set-up: dose 100 mg/kg, route intraperitoneal. The conditions noted are these: in vivo. In a few lines:
as §3

Data set [8] concerns Mus musculus. The experiment in a line: Anticonvulsant activity in mouse assessed as protection against subcutaneous pentylenetetrazole-induced seizures at 300 mg/kg, ip after 4 hrs. Format: functional, organism-based. Also on record: dose 300 mg/kg. A digest of the protocol: as §2
For data set [9], the system named is Mus musculus. The data set can be described thus: Anticonvulsant activity in mouse assessed as protection against maximal electroshock-induced seizures at 100 mg/kg, ip after 0.5 hrs. On the set-up: dose 100 mg/kg. Format: functional, organism-based. In a few lines: as §1
The subject of data set [10] is Mus musculus. The experiment in a line: Neurotoxicity in mouse assessed as motor impairment at 300 mg/kg, ip after 4 hrs by rotarod test. The conditions noted are these: in vivo. Also on record: dose 300 mg/kg, route intraperitoneal. The class given is toxicity, organism-based. In a few lines:
as §3

In data set [11] the test system is Mus musculus. The experiment in a line: Neurotoxicity in mouse assessed as motor impairment at 30 mg/kg, ip after 0.5 hrs by rotarod test. Format: toxicity, organism-based. The conditions noted are these: in vivo. On the set-up: dose 30 mg/kg, route intraperitoneal. In a few lines: as §3
In data set [12] the test system is Mus musculus. The experiment in a line: Anticonvulsant activity in mouse assessed as protection against maximal electroshock-induced seizures at 300 mg/kg, ip after 0.5 hrs. Also on record: dose 300 mg/kg. Format: functional, organism-based. In a few lines:
as §1

Data set [13] deals with Mus musculus. The experiment in a line: Anticonvulsant activity in mouse assessed as protection against maximal electroshock-induced seizures at 100 mg/kg, ip after 4 hrs. Format: functional, organism-based. On the set-up: dose 100 mg/kg. In a few lines:
as §1

The test system of data set [14] is Mus musculus. The experiment in a line: Anticonvulsant activity in mouse assessed as protection against maximal electroshock-induced seizures at 300 mg/kg, ip after 4 hrs. The class given is functional, organism-based. Also on record: dose 300 mg/kg. A digest of the protocol:
as §1

Data set [15] has as its system Mus musculus. The data set can be described thus: Neurotoxicity in mouse assessed as motor impairment at 300 mg/kg, ip after 0.5 hrs by rotarod test. Format: toxicity, organism-based. On the set-up: dose 300 mg/kg, route intraperitoneal. The conditions noted are these: in vivo. A digest of the protocol: as §3
In data set [16] the test system is Mus musculus. The experiment in a line: Anticonvulsant activity in mouse assessed as protection against subcutaneous pentylenetetrazole-induced seizures at 100 mg/kg, ip after 0.5 hrs. Format: functional, organism-based. On the set-up: dose 100 mg/kg. In a few lines:
as §2

Data set [17] has as its system Mus musculus. The data set can be described thus: Anticonvulsant activity in mouse assessed as protection against maximal electroshock-induced seizures at 30 mg/kg, ip after 4 hrs. Also on record: dose 30 mg/kg. The class given is functional, organism-based. A digest of the protocol:
as §1

In data set [18] the test system is Mus musculus. The experiment in a line: Neurotoxicity in mouse assessed as motor impairment at 100 mg/kg, ip after 0.5 hrs by rotarod test. The class given is toxicity, organism-based. The settings on record: in vivo. Also on record: dose 100 mg/kg, route intraperitoneal. A digest of the protocol: as §3

Calls of active or inactive are those of the source.

For the molecule `COc1ccccc1C(=O)O/N=C(\Cn1ccnc1)c1ccc2ccccc2c1`, the result in [1], in [2], in [5], in data set [6] and in data set [8] was inactive. The Activity result in data set [3], in [7], in [10], in data set [11], in [15] and in data set [18] was “Non-toxic” in each case. For the same molecule, the result in data set [4], in [9], in [12], in [13], in data set [14] and in data set [16] was Active. Besides, the result in data set [17] was Active.
For `O=C(O/N=C(\Cn1ccnc1)c1ccc2ccccc2c1)c1ccc(Cl)cc1`, the result in [1], in data set [4], in [6], in data set [9], in data set [12] and in [13] was inactive. For the same molecule, the outcome in data set [14], in [16] and in [17] was inactive. For the same molecule, the outcome in data set [2], in [5] and in data set [8] was Active. For the same molecule, the Activity entry in [3], in data set [7], in data set [10], in data set [11], in [15] and in data set [18] was “Non-toxic” throughout.
For `CCCC(CCC)C(=O)[O-].[Na+]` [VALPROATE SODIUM], the outcome in data set [1], in data set [2], in data set [5], in data set [6], in data set [8] and in data set [9] was inactive. For the same molecule, the outcome in [13], in data set [14], in [16] and in data set [17] was inactive. The Activity entry in [3], in data set [7], in [10], in data set [11], in data set [15] and in [18] was “Non-toxic” throughout. For the same molecule, the result in data set [4] and in data set [12] was Active.
Regarding `Cl.O=C(/C=C/c1ccccc1)O/N=C(\Cn1ccnc1)c1ccc2ccccc2c1`, the outcome in [1], in data set [9] and in data set [12] was Active. In addition, the outcome in [2], in [4], in data set [5], in [6], in data set [8] and in [13] was inactive. Moreover, the result in data set [14], in data set [16] and in data set [17] was inactive. The Activity result in data set [3], in data set [7], in data set [10], in [11], in [15] and in data set [18] was “Non-toxic” throughout.

For the origin of these results see ChEMBL document CHEMBL2086248, “Synthesis of some novel 1-(2-naphthyl)-2-(imidazol-1-yl)ethanone oxime ester derivatives and evaluation of their anticonvulsant activity” (Eur J Med Chem, 2012).
